One test has as its system BT-474. As to the kind of experiment: Cytotoxicity against human BT474 cells after 3 days by MTT assay. The format is functional, cell-based. The settings on record: BT-474, 72 h. Put shortly: (§1)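 Cells grown in RPMI-1640 with 25 mM HEPES, 0.25% (w/v) sodium bicarbonate, 5% (v/v) FBS and 100 µg/mL kanamycin. Freshly trypsinized cells were seeded at 5000 per well and given compound from DMSO-diluted stock. After three days, attached cells were MTT-stained, bound dye was solubilized and absorbance read at 540 nm. IC50 = 50% growth inhibition, averaged over at least six independent determinations.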

The nature of test [1]: Cytotoxicity against human KATO III cells after 3 days by MTT assay. The format is functional, cell-based, KATO III cell. Particulars: 72 h. Put shortly: as §1
A short description of test [2]: Cytotoxicity against human ChaGo cells after 3 days by MTT assay. The format is functional, cell-based. The settings on record: 72 h. An outline of the steps:
as §1
For orientation: Formazan colour is commonly taken as a measure of viable cells.

The test system of another test is SW-620. Kind of test: Cytotoxicity against human SW620 cells after 3 days by MTT assay. The format is functional, cell-based. Particulars: SW-620, 72 h. An outline of the steps: as §1
In a further test the test system is HepG2. As to the kind of experiment: Cytotoxicity against human HepG2 cells after 3 days by MTT assay. The format is functional, cell-based. Particulars: HepG2, 72 h. An outline of the steps: as §1

Experimental findings from ChEMBL document CHEMBL1154848, “Cytotoxic 3,4-seco-cycloartane triterpenes from the exudate of Gardenia tubifera” (J Nat Prod, 2010) are described below.

In brackets after ≈: the same amount, converted by molar mass.

For orientation: IC50 means the concentration that gives 50% inhibition. Lower therefore signals inhibition by little substance. For the molecule `C=C(CO)[C@@H]1CC[C@@H]2[C@]3(CC[C@]4(C)[C@@H]([C@H](C)CC=CC(C)(C)O)CC[C@@]24C)C[C@]13CCC(=O)O`, the IC50 (in the test on BT-474; in test [1]; in test [2]; in the test with SW-620; in the test on HepG2) was above 5 µg/mL each time.

As for `C=C1C(=O)O[C@@H]2C[C@@H]3[C@]4(CC[C@]5(C)[C@@H]([C@H](C)Cc6cc(C)co6)CC[C@@]35C)C[C@]4(CCC(=O)O)[C@H]12` [GARDENOIN A], the IC50 with BT-474 was above 5 µg/mL; in test [1] it was above 5 µg/mL; in test [2], 1.6 µg/mL (≈ 3.33 µM); in the test with SW-620, above 5 µg/mL; in the test with HepG2 it was 4.5 µg/mL (≈ 9.36 µM).

Turning to `C=C1C(=O)O[C@@H]2C[C@@H]3[C@]4(CC[C@]5(C)[C@@H]([C@H](C)Cc6cc(C)co6)CC[C@@]35C)C[C@]4(CCC(=O)OC)[C@H]12` [GARDENOIN B], the IC50 (in the test with BT-474; in test [1]; in test [2]; in the test with SW-620; with HepG2) was above 5 µg/mL each time.

For `C=C1C(=O)O[C@@H]2[C@H](O)[C@@H]3[C@]4(CC[C@]5(C)[C@@H]([C@H](C)Cc6cc(C)co6)CC[C@@]35C)C[C@]4(CCC(=O)OC)[C@H]12` [GARDENOIN C], the IC50 was above 5 µg/mL in the test on BT-474; above 5 µg/mL in test [1]; 4.4 µg/mL (≈ 8.62 µM) in test [2]; 2.5 µg/mL (≈ 4.9 µM) with SW-620; 2.8 µg/mL (≈ 5.48 µM) with HepG2.
